Experimental findings from ChEMBL document CHEMBL1641413, “Identification of 3-sulfonylindazole derivatives as potent and selective 5-HT(6) antagonists” (Bioorg Med Chem, 2011) are described below.

Broadly, the Ki is a dissociation constant, usually derived from enzyme kinetics or from competition with a known ligand. Higher therefore signals a looser hold on the target. Usually IC50 stands for the concentration needed to halve the response being measured.

The nature of series [1]: % bound in plasma. It counts as ADME, cell-free. The settings on record: read-out: PPB.
Series [2] deals with T1, 5-hydroxytryptamine receptor 6 (Homo sapiens, UniProt P50406). Nature of the series: Displacement of [3H]-LSD from cloned human 5-HT6 receptor expressed in human HeLa cells. It counts as cell-based. The method in brief: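 Radioligand displacement of [³H]-LSD from cloned human 5-HT6 receptors stably expressed in HeLa cells; compounds tested as HCl salts; Ki values determined in triplicate.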
T1 sequence (P50406 whole entry): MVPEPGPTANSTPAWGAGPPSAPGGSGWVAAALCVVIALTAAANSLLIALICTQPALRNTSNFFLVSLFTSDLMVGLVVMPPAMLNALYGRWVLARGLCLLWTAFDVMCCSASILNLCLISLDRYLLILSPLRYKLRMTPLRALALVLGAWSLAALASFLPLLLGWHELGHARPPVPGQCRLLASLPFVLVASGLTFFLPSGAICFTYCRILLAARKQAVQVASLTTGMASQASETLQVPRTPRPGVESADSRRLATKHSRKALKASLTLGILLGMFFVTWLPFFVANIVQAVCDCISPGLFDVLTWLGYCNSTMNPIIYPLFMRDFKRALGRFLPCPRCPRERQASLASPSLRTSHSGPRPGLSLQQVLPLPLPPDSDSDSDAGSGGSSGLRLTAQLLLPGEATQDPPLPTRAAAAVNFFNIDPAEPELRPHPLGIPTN
In general terms: In a radioligand displacement assay an active substance lowers the binding of a labelled ligand.

The target of series [3] is T1, 5-hydroxytryptamine receptor 6. The experiment in a line: Antagonist activity at cloned human 5-HT6 receptor expressed in human HeLa cells assessed as inhibition of 5HT-induced cyclic AMP formation. It counts as functional, cell-based.

For `O=S(=O)(c1cccc2ccccc12)c1n[nH]c2ccc(NCC3CCNCC3)cc12`, in series [1], the fraction unbound is > 0.2. The compound further came in with a Ki in series [2] of 3.5 nM. Also, the IC50 in series [3] came to 174 nM.

As for `CCN(CC)CCC(=O)Nc1ccc2c(S(=O)(=O)c3cccc4ccccc34)n[nH]c2c1`, in series [1], the fraction unbound is > 0.2. This compound yielded a Ki in series [2] of 65 nM.

For `O=C(Nc1cccc2c(S(=O)(=O)c3cccc4ccccc34)n[nH]c12)C1CCNCC1`, the fraction unbound in series [1] was > 0.2. The same compound came in with a Ki in series [2] of 28 nM.

As for `NCCNCc1ccc2[nH]nc(S(=O)(=O)c3cccc4ccccc34)c2c1`, the fraction unbound in series [1] is > 0.2. Affinity in series [2] was put at a Ki of 12 nM. The IC50 in series [3] was found to be 156 nM.

In the case of `Cc1cccc(S(=O)(=O)c2n[nH]c3ccc(NC4CCNCC4)cc23)c1`, the fraction unbound in series [1] is > 0.2. The compound also came in with an inhibitory constant (Ki) in series [2] of 0.8 nM. Further, the IC50 in series [3] is 19 nM.

As for `CN(C)CCC(=O)Nc1cccc2c(S(=O)(=O)c3cccc4ccccc34)n[nH]c12`, the fraction unbound in series [1] is > 0.2. This compound also displayed a Ki in series [2] of 4.8 nM. Besides, the IC50 in series [3] amounted to 137 nM.

Regarding `CN(C)CCNC(=O)c1ccc2[nH]nc(S(=O)(=O)c3cccc4ccccc34)c2c1`, the fraction unbound in series [1] was > 0.2. Moreover, in series [2], the affinity, expressed as Ki, was 2.9 nM. Also, the IC50 in series [3] came to 103 nM.

On to `O=C(CCN1CCCCC1)Nc1ccc2c(S(=O)(=O)c3cccc4ccccc34)n[nH]c2c1`, for which, in series [1], the fraction unbound was > 0.2. The same compound gave a Ki in series [2] of 12 nM. The 50% inhibitory concentration (IC50) in series [3] stood at 90 nM.

Consider `O=S(=O)(c1cccc2ccccc12)c1n[nH]c2cccc(NC3CCCNC3)c12` (stereo not given), for which the fraction unbound in series [1] was > 0.2. In series [2], this compound gave a Ki of 4.2 nM. For the same compound, the IC50 in series [3] amounted to 88 nM.

In the case of `O=S(=O)(c1cccc2ccccc12)c1n[nH]c2cc(NC3CCNCC3)ccc12`, the fraction unbound in series [1] is > 0.2. Also, the Ki in series [2] is 53 nM.

In the case of `O=C(Nc1cccc2c(S(=O)(=O)c3cccc4ccccc34)n[nH]c12)C1CCCNC1` (stereo not given), the fraction unbound in series [1] is > 0.2. Further, affinity in series [2] was put at a Ki of 9.8 nM. Moreover, the IC50 in series [3] is 48 nM.

Regarding `O=S(=O)(c1cccc(F)c1)c1n[nH]c2ccc(NC3CCNCC3)cc12`, the fraction unbound in series [1] is > 0.2. In addition, in series [2], affinity was put at a Ki of 6.7 nM. The IC50 in series [3] worked out at 94 nM.

For `O=S(=O)(c1ccccc1)c1n[nH]c2ccc(NC3CCNCC3)cc12`, in series [1], the fraction unbound was > 0.2. In addition, the Ki in series [2] stood at 3.1 nM. In addition, in series [3], the IC50 amounted to 125 nM.

Turning to `O=S(=O)(c1cccc2ccccc12)c1n[nH]c2cc(NC3CCCNC3)ccc12` (stereo not given), the fraction unbound in series [1] is > 0.2. Moreover, in series [2], the Ki amounted to 57 nM.

`O=S(=O)(c1cccc2ccccc12)c1n[nH]c2c(NC3CCNCC3)cccc12`: the fraction unbound in series [1] is > 0.2. Besides, the Ki in series [2] was found to be 30 nM.

On to `O=S(=O)(c1cccc2ccccc12)c1n[nH]c2c(NC3CCCNC3)cccc12` (stereo not given), for which the fraction unbound in series [1] was > 0.2. The same compound registered an inhibition constant (Ki) in series [2] of 66 nM.

For `NCCC(=O)Nc1cccc2c(S(=O)(=O)c3cccc4ccccc34)n[nH]c12`, the fraction unbound in series [1] was > 0.2. In addition, the affinity in series [2], expressed as Ki, was 3.4 nM.

`O=C(CCN1CCCCC1)Nc1cccc2c(S(=O)(=O)c3cccc4ccccc34)n[nH]c12`: the fraction unbound in series [1] is > 0.2. Besides, in series [2], the Ki worked out at 24 nM.

With `O=C(NCCN1CCCCC1)c1ccc2[nH]nc(S(=O)(=O)c3cccc4ccccc34)c2c1`, the fraction unbound in series [1] was > 0.2. The same compound registered a Ki in series [2] of 107 nM.

In the case of `O=S(=O)(c1cccc2ccccc12)c1n[nH]c2cc(NCC3CCNCC3)ccc12`, the fraction unbound in series [1] is > 0.2. Also, the Ki in series [2] came out at 44 nM.

As to `O=C(Nc1ccc2c(S(=O)(=O)c3cccc4ccccc34)n[nH]c2c1)C1CCNCC1`, the fraction unbound in series [1] was > 0.2. Moreover, in series [2], the Ki came out at 31 nM.

As for `CN(C)CCC(=O)Nc1ccc2c(S(=O)(=O)c3cccc4ccccc34)n[nH]c2c1`, the fraction unbound in series [1] is > 0.2. In series [2], this compound gave an inhibition constant (Ki) of 44 nM.

As to `CC(C)[C@H](N)CNc1ccc2[nH]nc(S(=O)(=O)c3cccc4ccccc34)c2c1`, in series [1], the fraction unbound is > 0.2.
